Measured values published in ChEMBL document CHEMBL1140487, “Construction of polyamine-modified uridine and adenosine derivatives--evaluation of DNA binding capacity and cytotoxicity in vitro” (Bioorg Med Chem, 2007).

Columns and labels:
Clupea [1] = assay: Effect on thermal melting point of herring testes DNA at 10 uM
Summary of the method: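 Herring testes DNA at 100 µM with 10 µM polyamine in 10 mM NaCl. Absorbance read at 260 nm while heating at 0.4 °C/min from 25–98 °C. The system equilibrated 15 min before the first reading, then readings were taken each degree (2 s averaging). Tm was taken from the peak of the first-derivative curve. pH was checked before and after polyamine addition.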

HCC1937 = assay: Toxicity in human HCC1937 cells after 48 hrs by MTT assay; type: cell-based; conditions: hcc1937, 48 h
Summary of the method: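 HCC1937 cells were grown in MEM α with 10% heat-inactivated FCS, NEAA, gentamycin, EGF 20 ng/ml and insulin, at 37 °C, 5% CO2. Plateau-phase cells were seeded at 0.055×10^6/ml and compounds added after 24 h at 0.1–100 µM final. Controls got PBS. MTT was added for 1 h, formazan dissolved in DMSO, A540 read. Values are % of control ± SD.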

[2] = Toxicity in human L56BrC1 cells after 48 hrs by MTT assay; type: cell-based
Summary of the method: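 L56Br-C1 cells were grown in RPMI 1640 with 10% heat-inactivated FCS, NEAA, insulin and penicillin/streptomycin, at 37 °C, 5% CO2. After seeding at 0.055×10^6 cells/ml and 24 h growth, compounds were added at 0.1, 1, 10 or 100 µM final; controls received PBS. After 1 h MTT, formazan was dissolved in DMSO and A540 read. Results are % of control ± SD.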

[3] = Toxicity in human SKBR3 cells after 48 hrs by MTT assay; type: cell-based; conditions: sk-br-3, 48 h
Summary of the method: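 SK-BR-3 cells were grown in RPMI 1640 with 10% FCS, NEAA and penicillin/streptomycin, no insulin, at 37 °C, 5% CO2. Cells were seeded at 0.055×10^6/ml, and 24 h later compounds were added at 0.1–100 µM final (PBS for controls). MTT was added for 1 h, formazan dissolved in DMSO, A540 read; outer wells were excluded. Values are % of control ± SD.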

Clupea [4] = assay: Effect on thermal melting point of herring testes DNA at 100 uM
Clupea [5] = assay: Effect on thermal melting point of herring testes DNA at 50 uM
Clupea [6] = assay: Effect on thermal melting point of herring testes DNA at 1 uM

| Compound | Tm (Clupea [1]) | ΔTm (Clupea [1]) | Tm (Clupea [4]) | ΔTm (Clupea [4]) | Tm (Clupea [5]) | ΔTm (Clupea [5]) | Tm (Clupea [6]) | ΔTm (Clupea [6]) | Activity (HCC1937) | Activity [2] | Activity [3] |
| --- | --- | --- | --- | --- | --- | --- | --- | --- | --- | --- | --- |
| NCCCN(CCCN)CC(=O)NCC#Cc1cn([C@@H]2O[C@H](CO)[C@@H](O)[C@H]2O)c(=O)[nH]c1=O | 66.5 °C | 1.5 °C | – | – | – | – | – | – | Non-toxic | Non-toxic | Non-toxic |
| NCCCNCCCN [NORSPERMIDINE] | 77 °C | 12 °C | – | – | – | – | – | – | Non-toxic | Non-toxic | Non-toxic |
| C#CCNC(=O)CN(CCCN)CCCN | 58 °C | -7 °C | 51 °C | -14 °C | 52 °C | -13 °C | – | – | Non-toxic | Non-toxic | Non-toxic |

More lines, main results first:

| Tm (Clupea [1]) | ΔTm (Clupea [1]) | Tm (Clupea [4]) | ΔTm (Clupea [4]) | Tm (Clupea [5]) | ΔTm (Clupea [5]) | Tm (Clupea [6]) | ΔTm (Clupea [6]) | Compound | Activity (HCC1937) | Activity [2] | Activity [3] |
| --- | --- | --- | --- | --- | --- | --- | --- | --- | --- | --- | --- |
| 66 °C | 1 °C | – | – | – | – | – | – | NCCCN(CCCN)CC(=O)NCC#Cc1nc(N)c2ncn([C@@H]3O[C@H](CO)[C@@H](O)[C@H]3O)c2n1 | Non-toxic | Non-toxic | Non-toxic |
| 61 °C | -4 °C | 50 °C | -15 °C | – | – | 62 °C | -3 °C | NCCCN(CCCN)CC(=O)O | Non-toxic | Non-toxic | Non-toxic |
